Results from different studies.
Lines come from different studies, so protocols differ.
Target: Adenosine receptor A2a (ADORA2A, Homo sapiens, UniProt P29274)

Structure (SMILES)	assay	setting	inhibition
CCN(Cc1ccccc1C(F)(F)F)C(=O)C1CCN(S(=O)(=O)c2ccc3[nH]ncc3c2)CC1	ligand displacement, radioligand	10 µM	3%
Ic1cccc2cnccc12	ligand displacement, radioligand	10 µM	8%
O=C(c1ccc(F)cc1)N(Cc1ccccc1)C1CCCCC1	cell-free assay	10 µM	5%
CC(C)(C)OC(=O)N1CCN(CC(=O)Nc2ccc3oc(-c4ccco4)nc3c2)CC1	ligand displacement, radioligand	10 µM, cell membranes	25%
O=C(Nc1ccc(S(=O)(=O)N2CCC(Cl)CC2)cc1)c1ccc([N+](=O)[O-])o1	ligand displacement, radioligand	10 µM	8%
O=C1N=C(N2CCCCN2)S/C1=C\c1ccc(F)cc1O	ligand displacement, radioligand	10 µM	10%
c1coc(-c2nc3ccc(CN4CCCCC4)cc3o2)c1	ligand displacement, radioligand	10 µM, cell membranes	5%
COc1cc(NC(C)=O)c(Cl)cc1C(=O)Nc1nccs1	cell-free assay	10 µM	39.7%
Nc1nc[nH]c(=O)c1Cl	ligand displacement, radioligand	30 µM, cell membranes	23%
c1ccc(N2CCN(CCc3ccc4oc(-c5ccco5)nc4c3)CC2)cc1	ligand displacement, radioligand	10 µM, cell membranes	3%
C=CN1CCCn2c1nc1c2c(=O)n(C)c(=O)n1C	ligand displacement, radioligand	10 µM, cell membranes	29%
C#CCNc1nc(Cl)nc2c1ncn2[C@H]1[C@H](O)[C@H](O)[C@]2(C(=O)NC)C[C@H]12	ligand displacement, radioligand	10 µM, cell membranes	23%
